We go through eleven molecules from ChEMBL document CHEMBL4422687, “Highly potent and selective aryl-1,2,3-triazolyl benzylpiperidine inhibitors toward butyrylcholinesterase in Alzheimer's disease” (Bioorg Med Chem, 2019).

One data set addresses Acetylcholinesterase (Homo sapiens, UniProt P22303). The experiment in a line: Inhibition of recombinant human AChE using acetylthiocholine iodide as substrate preincubated for 5 mins followed by substrate addition and measured for 5 mins by Ellman's method.
Data set [1] concerns the target T1, Cholinesterase (Homo sapiens, UniProt P06276). The experiment in a line: Inhibition of recombinant human BuChE using butyrylthiocholine iodide as substrate preincubated for 5 mins followed by substrate addition and measured for 5 mins by Ellman's method.
For data set [2], the system named is SH-SY5Y. The data set is described as follows: Cytotoxicity against human SH-SY5Y cells assessed as reduction in cell viability at 80 uM after 24 hrs by XTT assay. The format is cell-based.
The subject of data set [3] is SH-SY5Y. The data set is described as follows: Cytotoxicity against human SH-SY5Y cells assessed as reduction in cell viability at BuChE IC50 after 120 hrs by XTT assay. The format is cell-based. In short, it runs like this: (§1)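 SH-SY5Y human neuroblastoma cells were treated with seven concentrations of each compound. Viability was read by XTT colorimetric assay after a 24 h or 120 h recovery period.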

Data set [4] deals with SH-SY5Y. The experiment in a line: Cytotoxicity against human SH-SY5Y cells assessed as reduction in cell viability at 2.5 uM after 24 hrs by XTT assay. The format is cell-based.
Data set [5] has as its target T1, Cholinesterase. The data set is described as follows: Potency index, ratio of donepezil IC50 to test compound IC50 for recombinant human BuChE.
The test system of data set [6] is SH-SY5Y. The experiment in a line: Cytotoxicity against human SH-SY5Y cells assessed as reduction in cell viability at BuChE IC50 after 24 hrs by XTT assay. The format is cell-based. Put shortly: as §1
In data set [7] the test system is SH-SY5Y. The experiment in a line: Cytotoxicity against human SH-SY5Y cells assessed as reduction in cell viability at 40 uM after 24 hrs by XTT assay. The format is cell-based.
In data set [8] the test system is SH-SY5Y. The data set is described as follows: Cytotoxicity against human SH-SY5Y cells assessed as reduction in cell viability at 39.6 nM after 24 hrs by XTT assay. The format is cell-based. Conditions: 0.0396 µM.
Data set [9] concerns the target T1, Cholinesterase. The data set is described as follows: Mixed-type inhibition of recombinant human BuChE using varying levels of butyrylthiocholine iodide as substrate by Lineweaver-burk plot analysis.
The species named for a further data set is Homo sapiens. The experiment in a line: Selectivity ratio of IC50 for recombinant human AChE to IC50 for recombinant human BuChE.

Calls of active or inactive are those of the source. No cut-off for these calls is given here. A value given as a limit tells only on which side of the number the result lay.

Sequence of Acetylcholinesterase (P22303 whole entry): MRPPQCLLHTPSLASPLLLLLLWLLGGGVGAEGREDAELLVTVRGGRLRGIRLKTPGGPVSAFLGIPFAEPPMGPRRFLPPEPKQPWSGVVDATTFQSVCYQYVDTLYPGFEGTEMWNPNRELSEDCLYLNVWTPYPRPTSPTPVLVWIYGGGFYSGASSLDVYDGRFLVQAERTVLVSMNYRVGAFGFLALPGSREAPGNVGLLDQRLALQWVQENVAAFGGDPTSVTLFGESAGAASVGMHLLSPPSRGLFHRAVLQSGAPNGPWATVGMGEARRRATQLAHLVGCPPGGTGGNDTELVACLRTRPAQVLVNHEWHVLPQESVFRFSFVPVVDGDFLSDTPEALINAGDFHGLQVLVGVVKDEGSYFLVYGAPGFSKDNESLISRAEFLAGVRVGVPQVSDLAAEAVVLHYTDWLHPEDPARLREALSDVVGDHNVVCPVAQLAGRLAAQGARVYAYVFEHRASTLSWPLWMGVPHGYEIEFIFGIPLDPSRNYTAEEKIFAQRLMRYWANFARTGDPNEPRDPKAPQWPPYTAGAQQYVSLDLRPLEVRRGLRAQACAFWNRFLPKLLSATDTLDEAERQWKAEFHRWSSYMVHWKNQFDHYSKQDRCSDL
T1 sequence (P06276 whole entry): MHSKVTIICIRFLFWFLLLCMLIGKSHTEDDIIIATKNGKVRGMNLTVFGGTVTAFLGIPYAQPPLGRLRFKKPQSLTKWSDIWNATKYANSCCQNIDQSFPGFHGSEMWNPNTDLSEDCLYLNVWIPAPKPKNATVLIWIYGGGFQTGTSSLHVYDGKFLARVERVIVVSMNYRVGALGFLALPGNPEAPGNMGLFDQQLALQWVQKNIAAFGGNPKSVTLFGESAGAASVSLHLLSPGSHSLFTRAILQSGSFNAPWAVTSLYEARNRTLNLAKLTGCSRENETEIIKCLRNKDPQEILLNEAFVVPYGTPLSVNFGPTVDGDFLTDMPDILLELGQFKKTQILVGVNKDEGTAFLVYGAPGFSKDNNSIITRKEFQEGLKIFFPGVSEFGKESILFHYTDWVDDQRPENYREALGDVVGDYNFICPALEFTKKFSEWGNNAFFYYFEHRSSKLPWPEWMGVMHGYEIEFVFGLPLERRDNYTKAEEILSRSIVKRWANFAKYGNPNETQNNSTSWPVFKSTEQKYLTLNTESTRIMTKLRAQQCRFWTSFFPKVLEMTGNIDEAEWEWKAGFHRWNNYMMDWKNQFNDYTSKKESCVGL

On to `COc1cc2c(cc1OC)C(=O)C(Cc1cn(CC3CCN(Cc4ccccc4)CC3)nn1)C2` (stereo not drawn), for which the IC50 on Acetylcholinesterase is 4.92 µM; at Cholinesterase [1] it was > 10 µM.

Consider `CC(=O)N[C@@H](CCCCn1cc(-c2ccccc2)nn1)C(=O)NCC1CCN(Cc2ccccc2)CC1`, for which the IC50 is > 10 µM at Acetylcholinesterase and 1.02 µM at Cholinesterase [1]. In addition, the Activity result with SH-SY5Y [2] is on record as “Toxic”; with SH-SY5Y [3] it was “Non-Toxic”; in the data set on SH-SY5Y [4] it was “Toxic”; in the data set with SH-SY5Y [6] it was “Non-Toxic”. Moreover, the Ratio IC50 at Cholinesterase [5] was 9.

As to `c1ccc(CN2CCC(Cn3cc(CSc4nc5ccccc5[nH]4)nn3)CC2)cc1`, the IC50 on Acetylcholinesterase worked out at 7.33 µM; on Cholinesterase [1], 0.065 µM.

For `N[C@@H](CCCCn1cc(-c2ccccc2)nn1)C(=O)NCC1CCN(Cc2ccccc2)CC1`, the IC50 at Acetylcholinesterase is > 10 µM; at Cholinesterase [1], 0.97 µM. The Activity result was “Non-Toxic” in the data set with SH-SY5Y [3], “Toxic” with SH-SY5Y [7] and “Non-Toxic” in the data set on SH-SY5Y [6].

Consider `O=C(Cc1c[nH]c2ccccc12)NCc1cn(CC2CCN(Cc3ccccc3)CC2)nn1`, for which the IC50 was > 10 µM at Acetylcholinesterase and 5.3 µM at Cholinesterase [1].

Take `O=C1c2ccccc2C(=O)N1Cc1cn(CC2CCN(Cc3ccccc3)CC2)nn1`: the IC50 is 4.9 µM at Acetylcholinesterase and > 10 µM on Cholinesterase [1].

With `c1ccc(CN2CCC(Cn3cc(CNc4ncnc5ccccc45)nn3)CC2)cc1`, the IC50 on Acetylcholinesterase worked out at 4.22 µM; at Cholinesterase [1], 2.95 µM.

As to `N[C@@H](Cn1cc(-c2ccccc2)nn1)C(=O)NCC1CCN(Cc2ccccc2)CC1`, the Activity result with SH-SY5Y [8] is “Toxic”; in the data set with SH-SY5Y [3], “Non-Toxic”; in the data set with SH-SY5Y [6], “Non-Toxic”. The results for the IC50 at Acetylcholinesterase and at Cholinesterase [1] were > 10 µM and 0.0099 µM, respectively. For the same molecule, the inhibition entry at Cholinesterase [9] is “Active”.

Take `COc1cc2ncnc(NCc3cn(CC4CCN(Cc5ccccc5)CC4)nn3)c2cc1OC`: the values for the IC50 at Acetylcholinesterase and on Cholinesterase [1] were 3.94 µM and > 10 µM, respectively.

Take `CCOc1ccc2[nH]c(SCc3cn(CC4CCN(Cc5ccccc5)CC4)nn3)nc2c1`: the IC50 came to 6.9 µM at Acetylcholinesterase and 1.91 µM on Cholinesterase [1].

For the molecule `CC(=O)N[C@@H](Cn1cc(-c2ccccc2)nn1)C(=O)NCC1CCN(Cc2ccccc2)CC1`, the IC50 at Acetylcholinesterase was > 10 µM; on Cholinesterase [1], 0.00017 µM. The inhibition entry on Cholinesterase [9] was “Active”. Besides, the Ratio IC50 in the data set listed under Homo sapiens was > 58000; at Cholinesterase [5] it was 53000. Besides, the Activity entry in the data set on SH-SY5Y [6] is “Non-Toxic”.
